GalR3 antagonist: antagonists of human GalR3; O60755; HEK293 GalR3-CNG cAMP membrane potential fluorescence; galR3 body fused to GalR1 C-terminus; inhibition, % at 3 µM; 360,000 tested, 0.44% active;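 active = inhibition above the screen-wide average plus 3 SD, cut at about 13% in these data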;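 also: forskolin and galanin both at EC90 stimulate the cells; cAMP rise reported by CNG channel membrane potential dye signal; 0% = forskolin plus galanin with DMSO and 100% = forskolin alone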
Target sequence (O60755 1-299 limits assumed): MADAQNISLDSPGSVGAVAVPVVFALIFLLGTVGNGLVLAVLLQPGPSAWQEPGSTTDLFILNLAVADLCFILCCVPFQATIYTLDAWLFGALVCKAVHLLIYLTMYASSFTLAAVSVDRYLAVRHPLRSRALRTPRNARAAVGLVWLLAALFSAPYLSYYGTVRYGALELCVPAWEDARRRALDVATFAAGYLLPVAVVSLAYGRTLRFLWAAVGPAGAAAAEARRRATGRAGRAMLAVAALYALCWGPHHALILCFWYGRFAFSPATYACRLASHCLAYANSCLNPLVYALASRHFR
GC-B act: GC-B (human) receptor activation; HEK293-GC-B cells, CNP EC30, cGMP TR-FRET; 0% at EC30 CNP, 100% saturating CNP; activation, % at 10 µM; 370,000 tested, 0.11% active; AID 1920062;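 active = activation at 10 µM reaching about 35% in either raw or pattern-adjusted values, limit read from the data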
GC-A act: GC-A (human) enzyme activation; HEK293 GC-A cells, cGMP TR-FRET, EC30 ANP; 0% at EC30 ANP, 100% saturating ANP; 370,000 tested, 0.14% active; AID 1671463; activation, % at 10 µM; P16066; in the data active = activation above about 40%
Arrestin-AP2 inh: human beta-arrestin and AP2 interaction inhibition; FITC-arrestin peptide / GST-AP2 beads, flow cytometry; AP2 beta2 appendage carries R879A mutation; inhibition, % at 10 µM; 340,000 tested, 0.31% active;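 active = inhibition above a set limit, near 3 SD of compounds lacking own fluorescence, cut at about 54% in these data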;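 also: plate controls were DMSO wells for no effect and 5 µM unlabelled arrestin peptide for full effect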
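System: GST-tagged AP2 beta2-adaptin appendage (R879A) on 4 µm glutathione beads / Reagent: FITC-arrestin peptide, 50 nM / Detection: HyperCyt-sampled flow cytometry, FL1 channel, ex 488/em 535 nm / Timing: 12 min plus 1 h, RT / Buffer or medium: PBS plus Tween 20 (0.05%) and BSA (0.1%)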
Arr AP2 CP1: blocks beta-arrestin peptide binding to human AP2; 1,300 tested, 2% active; shares compounds with Arrestin-AP2 inh; AID 504908; inhibition, % at 10 µM; GST-AP2 beads, FITC arrestin peptide binding, flow cytometry; GST-fused beta2-adaptin appendage, R879A mutant;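 active = inhibition above a set limit, roughly 3 SD of non-fluorescent compound noise, cut at about 38% in these data; inactive = inhibition at or below that limit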;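 also: loss of bead fluorescence from 50 nM FITC arrestin peptide bound to appendage; 0% = negative control wells and 100% = excess unlabelled arrestin peptide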
GST GSH counter: disrupts GST binding to glutathione beads, arrestin-AP2 artifact | 1,300 tested, 2% active | inhibition, % at 10 µM | GST-fluorescein binding to GSH beads, fluorescence, counter-screen | shares compounds with Arrestin-AP2 inh;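 active = inhibition above 50%, about 3 SD of the inhibition seen with non-fluorescent compounds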;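 also: fluorescein maleimide labelled GST captured on 4 micron glutathione beads; higher means more loss of bead fluorescence from quenching or blocked binding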
An asterisk follows results filed as active. An excerpt weighted towards active compounds, which were near 0.94% of everything screened.

Cc1[nH]nc2c1C(c1cccc(C(F)(F)F)c1)NC2=O (centres undefined) was read as GalR3 antagonist -6.1, GC-B act 4.9 and GC-A act 1.8.
For O=S(=O)(c1cccc(-c2cn3cccnc3n2)c1)N1CCCCCC1 the results were GalR3 antagonist -2.8, GC-B act -3.8, GC-A act 1.7, Arrestin-AP2 inh 61.2*, Arr AP2 CP1 -0.9 and GST GSH counter -4.4.
`COc1ccc(S(=O)(=O)NCC2CCCN(Cc3cccc(C(C)=O)c3)C2)cc1` (centres undefined) gave GalR3 antagonist 3.0, GC-B act 2.0, GC-A act -0.8, Arrestin-AP2 inh 61.8*, Arr AP2 CP1 4.7 and GST GSH counter -0.9.
`NC(=O)C1CCN(C2=C(Cl)C(=O)c3ccccc3C2=O)CC1` gave GalR3 antagonist -2.5, GC-B act -3.8, GC-A act 0.8, Arrestin-AP2 inh 54.2*, Arr AP2 CP1 51.3* and GST GSH counter -0.2.
`COc1ccc(CC(=O)N2CCC(n3nccc3NC(=O)C3CCOC3)CC2)cc1` (centres undefined) gave GalR3 antagonist -0.1, GC-B act 3.9, GC-A act 6.1, Arrestin-AP2 inh 63.8*, Arr AP2 CP1 -12.9 and GST GSH counter 7.1.
For Cn1c(N)c(C(=O)COC(=O)c2ccc(C(F)(F)F)cc2)c(=O)n(C)c1=O the results were GalR3 antagonist -0.9, GC-B act 2.3, GC-A act 0.1, Arrestin-AP2 inh -11.2, Arr AP2 CP1 -10.1 and GST GSH counter -4.0.
For Cc1cccc2cc(CN(CCN3CCOCC3)C(=O)Nc3ccccc3F)c(=O)[nH]c12 the results were GalR3 antagonist 5.3, GC-B act 6.0, GC-A act -2.5 and Arrestin-AP2 inh -7.7.
Screening CCn1c(C)nc2cc(C(=O)NNC(=O)Nc3ccc(Cl)cc3)ccc21 returned GalR3 antagonist -5.7, GC-B act -9.1, GC-A act -0.6, Arrestin-AP2 inh 57.4*, Arr AP2 CP1 -12.6 and GST GSH counter 0.4.
O=C(CCN1CCC2CCC(C2)C1)c1ccc(F)cc1 (centres undefined) was read as GalR3 antagonist 0.9, GC-B act -3.4, GC-A act 71.7* and Arrestin-AP2 inh 12.3.
`Cc1ccc(/C=C2/NC(=O)N(Cc3ccccc3)C2=O)s1` gave GalR3 antagonist -4.9, GC-B act -1.2, GC-A act 3.1 and Arrestin-AP2 inh 5.0.
`COc1ccc(/C=C/C(=O)OCC(=O)NC2CCCC(C)C2C)c(OC)c1` (centres undefined) gave GalR3 antagonist -7.6, GC-B act -4.5, GC-A act 2.1, Arrestin-AP2 inh 64.0*, Arr AP2 CP1 2.7 and GST GSH counter -6.0.
Screening O=C(Nc1nccs1)C1(C(=O)C2CC2)CC(c2ccccn2)=NO1 (centres undefined) returned GC-B act -2.0 and GC-A act 2.7.
`CCCCSc1ncnc2[nH]ncc12` gave GalR3 antagonist -8.7, GC-B act -2.1, GC-A act 4.6, Arrestin-AP2 inh 63.9*, Arr AP2 CP1 15.9 and GST GSH counter -5.3.
`CCN(c1ccccc1)S(=O)(=O)c1cccc(C(=O)NCC2(N(C)C)CCCCC2)c1` gave GalR3 antagonist -5.1, GC-B act -5.9, GC-A act -1.2, Arrestin-AP2 inh 14.5, Arr AP2 CP1 16.7 and GST GSH counter -2.2.
For COC(=O)c1c(NC(=O)/C=C/C(=O)O)sc(C)c1-c1ccc(C(C)C)cc1 the results were GalR3 antagonist -9.4, GC-B act 0.1, GC-A act 1.9, Arrestin-AP2 inh 56.8*, Arr AP2 CP1 -2.4 and GST GSH counter -10.5.
Screening COc1ccc(OC)c(NC(=O)COC(=O)c2cc3c(s2)CCC3)c1 returned GalR3 antagonist -9.4, GC-B act 2.5, GC-A act -5.0, Arrestin-AP2 inh 79.5*, Arr AP2 CP1 10.2 and GST GSH counter 3.8.
`O=C(NC1CCCCC1)N(CCO)Cc1cc2cc3c(cc2[nH]c1=O)OCCO3` gave GalR3 antagonist -3.2, GC-B act 2.2, GC-A act 5.4 and Arrestin-AP2 inh 8.3.
C[C@@H]1CN([C@H](C)CO)C(=O)CCCn2cc(nn2)CO[C@H]1CN(C)C(=O)Oc1ccccc1 was read as GalR3 antagonist -7.5, GC-B act 5.9 and GC-A act 1.2.
Screening CCc1ccc2[nH]c(=O)c(CN(CCN(C)C)C(=O)Nc3ccccc3)cc2c1 returned GalR3 antagonist -7.3, GC-B act 0.2, GC-A act 2.0 and Arrestin-AP2 inh 1.4.
CCCCCC(=O)NC1CCCCN(C)C1=O (centres undefined) was read as GalR3 antagonist -5.8, GC-B act -1.7 and GC-A act 0.4.
`Cc1ccc(OCC(=O)Nc2ccc(S(=O)(=O)N3CCCCC3)cc2)c([N+](=O)[O-])n1` gave GalR3 antagonist -5.7, GC-B act 0.9, GC-A act -0.7 and Arrestin-AP2 inh 2.4.
`O=C(CCCC(=O)Nc1cccnc1)Nc1cccnc1` gave GalR3 antagonist -1.0, GC-B act 0.4, GC-A act 6.6, Arrestin-AP2 inh 81.5* and Arr AP2 CP1 -8.1.
Screening CCOC(=O)C1CCN(c2cc3c(cc2NC(=O)c2ccc(OC)c(OC)c2)n(C)c(=O)n3C)CC1 returned GalR3 antagonist -2.3, GC-B act 0.9, GC-A act 5.3, Arrestin-AP2 inh 27.9, Arr AP2 CP1 5.5 and GST GSH counter -8.0.
`O=C(O)CCCC(=O)OCCCc1cc2ccccc2c(=O)o1` gave GalR3 antagonist -1.4, GC-B act -4.3 and GC-A act 2.5.
`Cc1cccn2cc(-c3ccc(NC(=O)Cc4ccccc4)cc3)nc12` gave GC-B act -6.0, GC-A act 3.4, Arrestin-AP2 inh 95.9*, Arr AP2 CP1 -1.3 and GST GSH counter -1.4.
For Cc1onc(-c2ccccc2)c1C(=O)NN=Cc1cc(Cl)cc(Cl)c1O the results were GalR3 antagonist -5.3, GC-B act 0.8 and GC-A act 0.5.
`CCCCCCN1C=C/C(=C\C=C(C#N)C#N)c2ccccc21` gave GalR3 antagonist -3.8, GC-B act -16.5, GC-A act -12.7, Arrestin-AP2 inh 74.8*, Arr AP2 CP1 -7.6 and GST GSH counter 8.0.
